“Also recorded” adds a separate entry of the source. Like-named read-outs stand apart in the source and are kept apart here. Each block holds one compound with its values, some of them ahead of it.
What was measured:
[1] = Drug metabolism rate assay; format: in vitro ADME; conditions: human, MHCC97-H cells
[2] = test system: E-Cadherin; assay: AmpliSeq expression in MHCC97-H cells: E-Cadherin; format: cell-based; conditions: Fig. 5B
Outline: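 MHCC97-H cells in DMEM with 10% FBS were treated with pralatrexate (2, 1, 0.5), fatostatin (1, 0.1) or BAY-876 (1, 0.1 μmol/L). RNA (10 ng) was reverse transcribed and amplified with custom AmpliSeq RNA panels. Expression was normalised to β-actin. Three replicate wells per sample; three biological replicates.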

[3] = test system: NICD; assay: AmpliSeq expression in MHCC97-H cells: NICD; format: cell-based; conditions: MHCC97-H cells with direct expression of NICD, Fig. 7
[4] = test system: MHCC97-H cells; assay: In vivo tumor model, MHCC97-H subcutaneous tumours; parameters: species or system nude mice
[5] = test system: miRNA-34a; assay: AmpliSeq miRNA-34a expression in MHCC97-H cells; format: cell-based; conditions: MHCC97-H cells with direct expression of NICD, Fig. 7
Outline: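 MHCC97-H cells were transduced with NICD lentivirus and cultured in DMEM with 10% FBS. RNA (10 ng) was reverse transcribed and cDNA amplified with custom AmpliSeq RNA panels to quantify miRNA-34a, normalised to β-actin. Three replicate wells per sample; three biological replicates.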

[6] = test system: miRNA-34a promoter region; assay: BSP-NGS methylation of miRNA-34a promoter in MHCC97-H cells; format: cell-based; conditions: MHCC97-H cells with direct expression of NICD, Fig. 7
Outline: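 Genomic DNA from NICD-lentivirus-transduced MHCC97-H cells was isolated with a kit and used for bisulfite sequencing PCR plus next-generation sequencing. The region analysed was the miRNA-34a promoter segment chr1: 9152409–9152574, which holds seven CpG sites. Methylation rates were calculated by the Ma et al. (2020) procedure.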

[7] = test system: Notch 1 protein and NICD; assay: Sub-cellular fraction assay with western blot; format: cell-based; conditions: MHCC97-H, 2 μmol/L, 30 min, 1 h, 2 h
Outline: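 After treatment, cells were sonicated. Nuclei were pelleted at 800 rpm, 4 °C, ~3 min, and the cytoplasmic fraction at 12,000 rpm, 4 °C, ~10 min. Fractions were boiled ~15 min in SDS-PAGE buffer and blotted onto PVDF. One C-terminal Notch1 antibody detected full-length Notch1 (>220 kDa) and NICD (~110 kDa). β-actin and Lamin A served as cytoplasmic and nuclear markers; detection was by chemiluminescence.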

[8] = test system: miRNA-34a/Notch pathway; assay: BSP-NGS, AmpliSeq and western blot of subcutaneous tumour tissues; format: in vivo, nude mice
Outline: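 Female BALB/c nude mice (5-week-old, SPF) bore subcutaneous MHCC97-H tumours, one per animal, 10 per group. Pralatrexate 5 mg/kg was given by oral gavage every other day for about 15 doses. All excised tumours underwent BSP-NGS (miRNA-34a promoter methylation) and AmpliSeq (miRNA-34a expression). Tumours 2, 4 and 8 were lysed in RIPA/SDS buffer for western blot of NICD against GAPDH.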

[9] = test system: HCC cells; assay: Biochemical examination of metabolic features; format: cell-based; conditions: compared to BAY-876 or fatostatin, Fig. 6
[10] = test system: MHCC97-H cells; assay: MTT assay, MHCC97-H cells; format: cell-based; conditions: Homo sapiens, MHCC97H
Outline: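 MHCC97-H cells in DMEM with 10% FBS were pretreated 6–8 h with solvent control or pralatrexate (0.5, 1, 2 μmol/L). Molecular targeted drugs were then added as a seven-point series from 10 to 0.01 for about 48 h, with drugs dissolved in DMSO and diluted in DMEM. Viability was read by MTT at OD 490 nm. Inhibition % was computed against control and IC50 fitted in GraphPad Prism.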

[11] = test system: LMC-3 cells; assay: MTT assay, LMC-3 cells; format: cell-based
Outline: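 LMC-3 cells in DMEM with 10% FBS were transfected with control siRNA or siDHFR. They were then exposed to graded sorafenib concentrations and assayed by MTT. Inhibition = (OD490 control − OD490 treated)/OD490 control × 100%. IC50 was fitted from dose–effect curves in GraphPad Prism.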

[12] = test system: HepG2 cells; assay: MTT assay, HepG2 cells; format: cell-based; conditions: Homo sapiens
Outline: (§1)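 HCC cells were transfected with control siRNA or siRNA against DHFR. Test compound was dissolved in DMSO, diluted in DMEM and applied at a concentration series. Viability was read by MTT and OD 490 nm. Inhibition = (OD control − OD treated)/OD control × 100%. IC50 was taken from dose–effect curves.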

[13] = test system: HepG2 2.2.15 cells; assay: MTT assay, HepG2 2.2.15 cells; format: cell-based; conditions: Homo sapiens
Outline: as §1

half-life at 0.3 μmol/L [1]: 13.2 h
Structure (SMILES): COc1cccc2c1C(=O)c1c(O)c3c(c(O)c1C2=O)C[C@@](O)(C(=O)CO)C[C@@H]3O[C@H]1C[C@H](N)[C@H](O)[C@H](C)O1 [Adriamycin, adriamycin]

Structure (SMILES): Cc1c(NC(=O)c2cc(C(N)=O)nc3cc(F)ccc23)c(C(F)(F)F)nn1Cc1ccc(C#N)cc1 [BAY-876]
E-Cadherin expression [2]: enhanced the expression of E-Cadherin

Structure (SMILES): CCCc1cc(-c2nc(-c3ccc(C)cc3)cs2)ccn1 [Fatostatin, fatostatin]
E-Cadherin expression [2]: enhanced the expression of E-Cadherin

Structure (SMILES): C#CCC(Cc1cnc2nc(N)nc(N)c2n1)c1ccc(C(=O)N[C@@H](CCC(=O)O)C(=O)O)cc1 (stereo partly drawn) [Pralatrexate, pralatrexate]
expression levels of NICD and Notch downstream factors [3]: no longer able to affect the expression levels of NICD and Notch downstream factors | E-Cadherin expression [2]: upregulated the expression of E-cadherin; also recorded: enhanced the expression of E-Cadherin | effect of combination on antitumour activity of sorafenib ([4]; 5 mg/kg Pralatrexate + 0.2 mg/kg sorafenib, oral): significantly increase the antitumour activity of sorafenib | antitumour activity / cytotoxicity, subcutaneous tumours ([4]; Pralatrexate 5 mg/kg oral gavage, alone): did not have significant cytotoxicity and weak | anti-tumour activity, subcutaneous tumours ([4]; Pralatrexate higher doses (e.g. 20 mg/kg) oral gavage): significant anti-tumour activity | miRNA-34a expression [5]: upregulate miRNA-34a expression | methylation rates of miRNA-34a promoter region [6]: decrease the methylation rates | Notch 1 protein expression (cytoplasm) [7]: did not affect the protein expression of Notch 1 | distribution of NICD in the nucleus [7]: did not affect the distribution of NICD in the nucleus | expression of NICD and Survivin in tumour tissue ([8]; NICD expression restored in MHCC97-H cells, Pralatrexate 5 mg/kg): no longer able to inhibit the expression of NICD and Survivin | expression of factors related to the Notch pathway in tumour tissue ([8]; Pralatrexate 5 mg/kg oral): down-regulate the expression of factors related to the Notch pathway | expression of miRNA-34a in tumour tissue ([8]; Pralatrexate 5 mg/kg oral): up-regulate the expression of miRNA-34a | methylation of the promoter region of miRNA-34a in tumour tissue ([8]; Pralatrexate 5 mg/kg oral): inhibit the methylation of the promoter region of miRNA-34a | Warburg effect of HCC cells [9]: did not inhibit the Warburg effect

IC50 ([12]; HepG2, read-out: IC50 values of sorafenib on HCC cells, HepG2 cells, control): 1160 nM | IC50 ([12]; HepG2, read-out: IC50 values of sorafenib on HCC cells, HepG2 cells, siDHFR): 37 nM | IC50 ([13]; HepG2 2.2.15, read-out: IC50 values of sorafenib on HCC cells, HepG2 2.2.15 cells, control): 1250 nM | IC50 ([13]; HepG2 2.2.15, read-out: IC50 values of sorafenib on HCC cells, HepG2 2.2.15 cells, siDHFR): 13 nM | half-life at 1 μmol/L [1]: 18.8 h
Structure (SMILES): CNC(=O)c1cc(Oc2ccc(NC(=O)Nc3ccc(Cl)c(C(F)(F)F)c3)cc2)ccn1 [Sorafenib, sorafenib]
IC50 ([10]; read-out: IC50 value of sorafenib in MHCC97-H cells, Control siRNA): 1110 nM | IC50 ([10]; read-out: IC50 values of Sorafenib on MHCC97-H cells, Control group): 1020 nM | IC50 ([10]; read-out: IC50 values of Sorafenib on MHCC97-H cells, DHFR + miRNA-34a): 250 nM | IC50 ([10]; read-out: IC50 values of Sorafenib on MHCC97-H cells, DHFR overexpression): 5380 nM | IC50 ([10]; read-out: IC50 values of Sorafenib on MHCC97-H cells, siDHFR + NICD): 5670 nM | IC50 ([11]; read-out: IC50 values of sorafenib on HCC cells, LMC-3 cells, control): 910 nM | IC50 ([11]; read-out: IC50 values of sorafenib on HCC cells, LMC-3 cells, siDHFR): 25 nM | antitumour activity, subcutaneous tumours ([4]; sorafenib 0.2 mg/kg (low dose) oral gavage, alone): weak subcutaneous tumourigenic inhibitory activity and weak

From PMC11589030 (Discover Oncology, 2024)
